Bioassay records as filed in PubChem BioAssay.
RGS4 inh – human RGS4 inhibition. AID 463165. HEK293 M3R/RGS4 inducible, Fluo-4 calcium flux; hits give high values; triggered by carbachol at its EC20. P49798. B-score at 10 µM. 310,000 compounds, 0.45% hits;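 active = B-score, a plate-corrected calcium signal, over three deviations above library mean, with baseline fluorescence within five deviations of library mean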;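 also: RGS4 expression induced by doxycycline in cells with stable M3 receptor; B-score is computed from the integrated fluorescence ratio over baseline after carbachol; higher B-score means a larger calcium signal and so more RGS4 inhibition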
Target sequence (P49798 whole entry, looked up): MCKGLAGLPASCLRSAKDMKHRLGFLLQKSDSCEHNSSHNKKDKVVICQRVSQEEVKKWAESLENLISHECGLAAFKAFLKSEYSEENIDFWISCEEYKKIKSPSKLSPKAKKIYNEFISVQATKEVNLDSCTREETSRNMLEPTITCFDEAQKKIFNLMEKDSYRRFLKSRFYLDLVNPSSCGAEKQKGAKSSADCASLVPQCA
MrgX1 antag – antagonists of human MrgX1 receptor | Q96LB2 | MRGX1-HEK293 calcium flux, Fluo-4, BAM8-22 antagonism; hits give low values | B-score at 10 µM | 310,000 compounds, 1.3% hits | AID 588676;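 active = calcium-response B-score plate-corrected more than 3 library SD below zero, starting fluorescence within 5 deviations, no agonist response on first addition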;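 also: peak minus trough fluorescence over baseline after final BAM8-22 challenge near maximal dose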
Target sequence (Q96LB2 whole entry, looked up): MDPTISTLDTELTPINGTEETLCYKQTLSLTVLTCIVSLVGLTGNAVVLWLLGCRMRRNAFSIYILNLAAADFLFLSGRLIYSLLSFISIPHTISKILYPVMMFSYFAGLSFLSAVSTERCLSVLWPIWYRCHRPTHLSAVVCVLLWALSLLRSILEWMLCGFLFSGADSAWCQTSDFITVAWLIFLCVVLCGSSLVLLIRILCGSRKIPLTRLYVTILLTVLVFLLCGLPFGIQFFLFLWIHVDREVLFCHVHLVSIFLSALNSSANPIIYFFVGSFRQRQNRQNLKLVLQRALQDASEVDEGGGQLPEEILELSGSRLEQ
Cl transport mod – modulators of human KCC2 chloride dependent transport | Q9H2X9 | 190,000 compounds, 2.2% hits | KCC2 cells, thallium flux FluoZin-2 fluorescence | B-score of Tl+ flux slope (higher = more flux/activation; lower = inhibition) at 10 µM | AID 1456;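 active = thallium flux slope and its plate-corrected score both differing from the plate sample mean at a set confidence after two filtering rounds, in either direction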;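 also: slope of fluorescence scaled to starting intensity during 10 to 20 s after thallium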
MrgX1 PAM – allosterically activates human MrgX1 receptor signaling. MrgX1-HEK293, Fluo-4 calcium flux, FDSS; hits give high values. B-score at 10 µM. 310,000 compounds, 0.63% hits. AID 588675;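 active = plate-corrected calcium response at least 3 library SD above typical, normal starting fluorescence, not activating the receptor alone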;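 also: compound read alongside a low EC10 to EC30 dose of BAM8-22 agonist; peak minus trough fluorescence over baseline measured at the second addition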
MrgX1 ag – human MrgX1 receptor agonism, primary screen; B-score at 10 µM; 310,000 compounds, 0.44% hits; AID 588627; MrgX1-HEK293 cells, Fluo-4 calcium fluorescence, agonist mode; hits give high values;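 active = calcium response B-score plate-corrected fluorescence ratio at least 3 library SD, with starting fluorescence B-score inside 5 SD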
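System: HEK293 cells stably expressing human MrgX1 receptor; Dosing: test compound in the initial addition of three; Schedule: overnight plating, then 30 min 37 °C plus 30 min room-temperature dye loading; Detection: kinetic calcium dye fluorescence, Fluo-4 NW; Controls: per-plate positive and negative controls for Z′ factor.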
RGS4 pot – RGS4 potentiation or activation. 310,000 compounds, 0.92% hits. B-score at 10 µM. HEK293 M3R/inducible RGS4, carbachol calcium flux Fluo4; hits give low values;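 active = B-score of the integrated calcium signal more than 4 SD below the library mean, with starting fluorescence not abnormally high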;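 also: negative B-score means reduced calcium response which marks RGS4 activation or potentiation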
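Detection: kinetic calcium fluorescence imaging with Fluo4-AM dye, 2 µM / Material: HEK293 cells with stable M3R and inducible RGS4 / Schedule: recording 10 s baseline at 1 Hz, 100 s post-agonist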
* = called active by the depositor; i = inactive; . = no result given. This is a sample that favours compounds with a hit; in the whole collection about 4.7% have one here.

SMILES | RGS4 inh | MrgX1 antag | Cl transport mod | MrgX1 PAM | MrgX1 ag | RGS4 pot
O=C(CCCCCn1c(SCC(=O)c2ccccc2)nc2ccccc2c1=O)NCc1ccco1 | i | i | -0.364 | i | i | i
Cc1ccc(C(=O)Nn2c(O)c(C=C3N=c4ccccc4=N3)sc2=S)cc1 | i | i | . | i | i | i
Cc1cc(=O)[nH]c(Nc2ccccc2C)n1 | i | i | . | i | i | i
CCc1cccc(C)c1NC(=O)C1CCCN1C(=O)NCc1ccccc1 (centres undefined) | i | i | . | i | i | i
Cc1cc(C(=O)CSc2nnnn2-c2ccc(O)cc2)c(C)n1Cc1ccc2c(c1)OCO2 | i | i | -0.99 | i | i | i
Cc1ccc(C)c(Cn2nnc3c(=O)[nH]c(C4CCCN(C(=O)C5CCCCC5)C4)nc32)c1 (centres undefined) | i | i | . | i | i | i
CC(NC(=O)/C=C/c1ccccc1[N+](=O)[O-])C1CC2CCC1C2 (centres undefined) | i | i | . | i | i | i
O=C(O)C1=C[C@@H](c2csc3ccccc23)C[C@@H](OCc2ccc(CO)cc2)O1 | i | i | -3.12* | i | i | i
CC(C)(C)c1ccc(/C=C/C(=O)Nc2nncs2)cc1 | i | -4.84* | 0.872 | i | i | i
COc1ccc(C)cc1Nc1n[n+](-c2ccccc2)c(-c2ccc(NC(C)=O)cc2)s1 | i | i | . | i | i | i
C=CCC1NS(=O)(=O)OCC1NC(=O)OCC(Cl)(Cl)Cl (centres undefined) | i | i | . | i | i | i
C/C(N)=C(/C#N)C(=O)CSc1nc2cc(Cl)ccc2c(=O)n1Cc1ccco1 | i | i | . | i | i | i
Cc1ccc(Cl)cc1N1CCN(c2cccc[n+]2C)CC1 | i | i | 0.857 | i | i | -7.35*
N#C/C(=C\c1cccs1)C(=O)Nc1ccccn1 | i | -4.93* | 0.56 | i | i | i
COc1ccc(C2C(C#N)=C(C)NC3=C2C(=O)c2ccccc23)cc1 (centres undefined) | i | i | . | i | i | -7.39*
COC(=O)CCCCCCCCCCN1CCCCC1 | i | i | -0.057 | i | i | -9.2*
Cc1nc2ccccn2c1C(=O)N/N=C/c1ccc([N+](=O)[O-])o1 | i | -5.98* | 1.24 | i | i | i
O=C(O)CCCCCCCCCCP(=O)(c1ccccc1)c1ccccc1 | i | i | 0.228 | i | i | i
Cc1cc(C)c(C(N)=O)c(Nc2cccc(Cl)c2C)n1 | i | i | -0.19 | i | i | i
Cc1ccc([N+](=O)[O-])cc1NC(=O)c1c(-c2ccccc2)noc1C | i | i | . | i | i | i
CCCOc1ccc(NC(=O)Cc2ccc(S(=O)(=O)N3CCOCC3)s2)cc1OCCC | i | -4.68* | . | i | i | i
CC(NC(=O)CN1CCOCC1)c1ccc(F)cc1 (centres undefined) | i | i | . | i | i | i
CCNS(=O)(=O)c1ccc(NC(=S)N2CCc3ccccc32)cc1 | i | i | . | i | i | i
Cc1ccc(C=Nc2ccccc2C(N)=O)s1 | i | i | -0.0141 | i | i | i
CC1(C)Cc2ccccc2C(CSc2ccccc2C(=O)O)=N1 | i | i | 0.694 | i | i | i
SMILES | RGS4 inh | MrgX1 antag | Cl transport mod | MrgX1 PAM | MrgX1 ag | RGS4 pot
O=C1C(=Cc2cccs2)C(=O)c2ccccc21 | i | i | 1.2 | i | 31.7* | i
Cc1onc(-c2c(F)cccc2Cl)c1C(=O)NC(=S)Nc1c(C)n(C)n(-c2ccccc2)c1=O | i | i | 0.0788 | i | i | -9.88*
O=[N+]([O-])c1ccc(-c2ccc(/C=N/Nc3nc(N4CCCC4)nc(N4CCCC4)n3)o2)cc1 | i | i | 0.958 | i | 34.2* | i
CCCCn1c(-c2cccnc2)n[nH]c1=S | i | i | 0.0398 | i | i | i
CCCn1c(SCC(=O)N2CCc3ccccc32)nnc1-c1ccco1 | i | i | -0.272 | i | i | i
C/C(=N/NC(=O)c1ccccn1)c1ccco1 | i | i | 0.0127 | i | i | i
O=C(Cn1ncc(Cl)c(Cl)c1=O)c1ccc(Cl)cc1 | i | i | -1.38 | i | i | i
CC1N(C(=O)N2CCOCC2)CCN1S(=O)(=O)c1cccc(C(F)(F)F)c1 (centres undefined) | i | i | . | i | i | i
COc1ccc(C(=O)COC(=O)C(CCSC)NS(=O)(=O)c2ccc(Cl)cc2)cc1 (centres undefined) | i | i | -0.83 | i | i | i
O=C(N/C(=C\c1ccc(-c2ccccc2)o1)C(=O)N1CCOCC1)c1ccccc1 | . | . | -7.25* | . | . | .
CC(C)n1nc(C(=O)Nc2nnc(SCc3c(Cl)cccc3Cl)s2)c2ccccc2c1=O | i | -6.24* | . | i | i | i
COc1ccc(/C=C2/SC(=S)N(NS(=O)(=O)c3ccc(C)cc3)C2=O)cc1 | i | -5.24* | . | i | i | -8.37*
CSc1nnc(C)c(=O)n1COC(=O)c1ccc([N+](=O)[O-])cc1 | i | i | -0.688 | 12.2* | i | i
CN(C)c1ccc(/C=C/c2nc3ccccc3s2)cc1 | i | -6.34* | -0.0949 | i | i | -7.49*
Cc1ccc(C)c(NC(=S)NNC(=O)c2csc3c2CCCC3)c1 | i | i | 78.6* | i | i | i
COc1ccc(CC(=O)Nc2cccc(-c3nnc(-c4ccco4)o3)c2)cc1 | i | i | -0.284 | i | i | i
O=C(CCl)Nc1cc(S(=O)(=O)N2CCCCCC2)ccc1Cl | i | i | -0.545 | i | i | i
CCOCCCNC(=O)CN1C(=O)COc2ccc(S(=O)(=O)N3CC(C)CC(C)C3)cc21 (centres undefined) | i | i | . | i | i | i
Cn1c(=O)c(C(=O)NNC(=O)c2ccccc2Br)c(O)c2ccccc21 | i | i | . | 8.45* | i | i
Cc1ccc(NC(=O)CCc2nnc3ccc(N4CCC5(CC4)OCCO5)nn23)nc1 | i | i | . | i | i | i
O=[N+]([O-])c1cccc(/C=N/Nc2ccccn2)c1 | i | i | -2.01 | i | i | i
CCOc1ccccc1CN1CCN(CCCc2ccccc2)CC1CCO (centres undefined) | i | i | . | i | i | i
O=C(NCc1n[nH]c(=S)n1-c1ccc(Cl)c(Cl)c1)c1ccco1 | i | i | . | i | i | i
COC(=O)c1sc(NC(=S)NC(=O)c2ccccc2Cl)nc1C | i | i | 50.4* | i | i | i
Cc1ccccc1OCC(=O)NCCS(=O)(=O)N1CCN(c2ccc(F)cc2)CC1 | i | i | . | i | i | i
